How the values were obtained:
[1] = target: cGMP-specific 3',5'-cyclic phosphodiesterase (Canis lupus familiaris, UniProt O77746); assay: Inhibition of canine lung PDE5 using [3H]cGMP incubated for 30 mins by scintillation analysis
Outline: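 Radiolabeled nucleotide method using PDE5 isolated from canine lung. Started with [³H]cGMP plus unlabeled cGMP, 37 °C for 30 min, stopped by boiling 1.5 min. Crotalus atrox venom step at 37 °C for 30 min, column separation, eluate counted by scintillation.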

[2] = Selectivity for bovine retina PDE6 to canine lung PDE5
[3] = system: Corpus cavernosum; assay: Relaxation effect on phenylephrine-induced contractile response in isolated rabbit corpus cavernosum; format: functional; details: Oryctolagus cuniculus
Outline: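 Isolated rabbit corpus cavernosum strips in organ baths. High-KCl (120 mM) PSS contraction checked twice, then phenylephrine (5 × 10⁻⁶ M) gave a tonic contraction. Once stable, test compound (10⁻¹⁰–10⁻⁶ M) or vehicle added at 30 min intervals. EC30 derived from the logarithmic concentration–inhibition curve.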

Compound | IC50 [1] [nM] | Selectivity ratio [2] | EC30 [3] [nM] | Ratio IC50 [2]
COc1ccc(CNc2nc(N3CCC[C@H]3CO)ncc2C(=O)c2nccn2C)cc1Cl | 12 | – | – | –
COc1ccc(Cn2c(=O)ccc3cnc(N4CCC[C@H]4CO)nc32)cc1Cl | 3.3 | 850 | 2.2 | –
COc1ccc(CNc2nc(N3CCC[C@H]3CO)ncc2C=O)cc1Cl | 33 | – | – | –
COc1ccc(CNc2nc(N3CCC[C@H]3CO)ncc2C(=O)c2cc(OC)c(OC)c(OC)c2)cc1Cl | 0.21 | – | > 100 | 5700
COc1ccc(Cn2c(=O)cc(CCN3CCOCC3)c3cnc(N4CCC[C@H]4CO)nc32)cc1Cl | 0.98 | 1600 | 8.6 | –
COc1ccc(Cn2c(=O)cc(-c3nccn3C)c3cnc(N4CCC[C@H]4CO)nc32)cc1Cl | 7.2 | – | – | –
COc1ccc(Cn2c(=O)cc(C)c3cnc(N4CCC[C@H]4CO)nc32)cc1Cl | 0.86 | 2300 | 0.85 | –
COc1ccc(CNc2nc(N3CCC[C@H]3CO)ncc2C(=O)CCN2CCOCC2)cc1Cl | 2.9 | – | – | –
COc1ccc(CNc2nc(N3CCC[C@H]3CO)ncc2C(C)=O)cc1Cl | 5.2 | – | – | –
COc1ccc(Cn2c(=O)cc(-c3ccccn3)c3cnc(N4CCC[C@H]4CO)nc32)cc1Cl | 1.7 | 1900 | – | –
COc1ccc(CNc2nc(N3CCC[C@H]3CO)ncc2C(=O)c2ccccn2)cc1Cl | 12 | – | – | –
CCCc1nn(C)c2c(=O)[nH]c(-c3cc(S(=O)(=O)N4CCN(C)CC4)ccc3OCC)nc12 [SILDENAFIL] | – | – | 8.7 | –
